Data from ChEMBL document CHEMBL4138280, “Ribocyclophanes A-E, Glycosylated Cyclophanes with Antiproliferative Activity from Two Cultured Terrestrial Cyanobacteria” (J Nat Prod, 2018).
One block for each compound: values may come before it. The source made the active and inactive calls. No cut-off for these calls is given here.

Key:
MDA-MB-231 [1] = test: Antiproliferative activity against human MDA-MB-231 cells after 96 hrs by CellTiter 96 AQueous one solution cell proliferation assay; assay type: functional, cell-based; settings: MDA-MB-231, 96 h
Method in brief: (§1)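 Cells kept in RPMI 1640 with 10% FBS, penicillin (100 units/mL) and streptomycin (100 μg/mL) at 37 °C, 5% CO₂. Log-phase cells were trypsinized and seeded at 5000 per well, then left overnight. DMSO solutions were serially diluted and added at 25, 5.0, 1.0, 0.2 and 0.04 μg/mL for 96 h at 37 °C. Viability was read by absorbance as percent viable cells versus solvent control.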

MDA-MB-435 [2] = test: Antiproliferative activity against human MDA-MB-435 cells after 96 hrs by CellTiter 96 AQueous one solution cell proliferation assay; assay type: functional, cell-based; settings: MDA-MB-435, 96 h; method in brief: as §1
MDA-MB-231 [3] = test: Antiproliferative activity against human MDA-MB-231 cells at 0.04 to 25 ug/ml after 96 hrs by CellTiter 96 AQueous one solution cell proliferation assay
MDA-MB-435 [4] = test: Antiproliferative activity against human MDA-MB-435 cells at 0.04 to 25 ug/ml after 96 hrs by CellTiter 96 AQueous one solution cell proliferation assay
MDA-MB-435 [5] = test: Antiproliferative activity against human MDA-MB-435 cells at 25 ug/ml after 96 hrs by CellTiter 96 AQueous one solution cell proliferation assay
MDA-MB-231 [6] = test: Antiproliferative activity against human MDA-MB-231 cells at 25 ug/ml after 96 hrs by CellTiter 96 AQueous one solution cell proliferation assay
MDA-MB-435 [7] = test: Antiproliferative activity against human MDA-MB-435 cells assessed as viable cells at 1 ng/ml after 96 hrs by CellTiter 96 AQueous one solution cell proliferation assay relative to control; assay type: functional; settings: MDA-MB-435, 96 h, read-out: Activity

IC50 (MDA-MB-231 [1]): 1200 nM
IC50 (MDA-MB-435 [2]): 1300 nM
Structure (SMILES): CCCC[C@H]1CCCC[C@H](C)Cc2cc(O)c(c(O)c2)[C@@H](CCCC)CCCC[C@H](C)[C@@H](O[C@@H]2OC[C@@H](O)[C@@H](O)[C@H]2O)c2cc(O)c1c(O)c2

Structure (SMILES): CCCC[C@H]1CCCC[C@H](C)[C@@H](O[C@@H]2OC[C@@H](O)[C@@H](O)[C@H]2O)c2cc(O)c(c(O)c2)[C@@H](CCCC)CCCC[C@H](C)[C@@H](O[C@@H]2OC[C@@H](O)[C@@H](O)[C@H]2O)c2cc(O)c1c(O)c2
Activity (MDA-MB-231 [3]): Active
Activity (MDA-MB-435 [4]): Active

Structure (SMILES): CCCC[C@H]1CCCC[C@H](C)[C@@H](O)c2cc(O)c(c(O)c2)[C@@H](CCCC)CCCC[C@H](C)[C@@H](O[C@@H]2OC[C@@H](O)[C@@H](O)[C@H]2O)c2cc(O)c1c(O)c2
Activity (MDA-MB-231 [3]): Active
Activity (MDA-MB-435 [4]): Active

Structure (SMILES): CCCCC(Cl)CCCC[C@H](C)[C@@H](O[C@@H]1OC[C@@H](O)[C@@H](O)[C@H]1O)c1cc(O)c([C@@H](CCCC)CCCC[C@H](C)[C@@H](OC(C)=O)c2cc(O)cc(O)c2)c(O)c1 (stereo partly drawn)
Activity (MDA-MB-435 [5]): inactive
Activity (MDA-MB-231 [6]): inactive

Structure (SMILES): CCCC[C@H]1CCCC[C@H](C)[C@@H](OC(C)=O)c2cc(O)c(c(O)c2)[C@@H](CCCC)CCCC[C@H](C)[C@@H](OC(C)=O)c2cc(O)c1c(O)c2
Activity (MDA-MB-231 [3]): Active
Activity (MDA-MB-435 [4]): Active

Structure (SMILES): CC[C@]1(O)C[C@@H]2CN(CCc3c([nH]c4ccccc34)[C@@](C(=O)OC)(c3cc4c(cc3OC)N(C)[C@H]3[C@@](O)(C(=O)OC)[C@H](OC(C)=O)[C@]5(CC)C=CCN6CC[C@]43[C@@H]65)C2)C1 [VINBLASTINE]
viability at 0.001 µg/mL (MDA-MB-435 [7]): 49%

IC50 (MDA-MB-231 [1]): 800 nM
IC50 (MDA-MB-435 [2]): 600 nM
Structure (SMILES): CCCC[C@H]1CCCC[C@H](C)[C@@H](OC(C)=O)c2cc(O)c(c(O)c2)[C@@H](CCCC)CCCC[C@H](C)[C@@H](O[C@@H]2OC[C@@H](O)[C@@H](O)[C@H]2O)c2cc(O)c1c(O)c2
